{"source": "ChEMBL document CHEMBL1130145", "about": "“Synthesis, anti-human immunodeficiency virus and anti-hepatitis B virus activities of novel oxaselenolane nucleosides” (J Med Chem, 1997)", "key": {"[1]": {"assay": "Toxic activity against peripheral blood mononuclear cells.", "type": "toxicity", "summary_of_the_method": "(§1)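 Cytotoxicity tested at concentrations up to 100 μM in PBM, CEM and Vero cells.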"}, "[2]": {"system": "CCRF-CEM", "assay": "The cytotoxicity against CEM cells", "type": "functional, cell-based", "conditions": "Homo sapiens", "summary_of_the_method": "as §1"}, "[3]": {"assay": "Toxic activity against VERO cells.", "type": "toxicity, cell-based", "conditions": "Chlorocebus sabaeus", "summary_of_the_method": "as §1"}, "[4]": {"assay": "In vitro anti-HIV activity in peripheral blood mononuclear cells.", "type": "functional", "summary_of_the_method": "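Antiviral assay in primary lymphocytes (peripheral blood mononuclear cells) infected with HIV-1; activity reported as EC50.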"}, "[5]": {"system": "HepG2", "assay": "In vitro effective concentration against hepatitis B virus was determined in 2.2.15 cells", "type": "functional, cell-based", "conditions": "Homo sapiens"}}, "data": [{"smiles": "Nc1ccn([C@@H]2C[Se][C@@H](CO)O2)c(=O)n1", "values": [{"measurement": "IC50", "setting": "[1]", "result": "> 100", "unit": "µM"}, {"measurement": "IC50", "setting": "[2]", "result": "> 100", "unit": "µM"}, {"measurement": "IC50", "setting": "[3]", "result": "> 100", "unit": "µM"}, {"measurement": "EC50", "setting": "[4]", "result": 2.4, "unit": "µM"}]}, {"smiles": "Nc1nc(=O)n([C@@H]2C[Se][C@@H](CO)O2)cc1F", "values": [{"measurement": "IC50", "setting": "[1]", "result": "> 100", "unit": "µM"}, {"measurement": "IC50", "setting": "[2]", "result": "> 100", "unit": "µM"}, {"measurement": "IC50", "setting": "[3]", "result": "> 100", "unit": "µM"}, {"measurement": "EC50", "setting": "[4]", "result": "> 10", "unit": "µM"}]}, {"smiles": "Nc1nc(=O)n([C@H]2C[Se][C@@H](CO)O2)cc1F", "values": [{"measurement": "IC50", "setting": "[1]", "result": "> 100", "unit": "µM"}, {"measurement": "EC50", "setting": "[5]", "result": 1.2, "unit": "µM"}, {"measurement": "IC50", "setting": "[2]", "result": "> 100", "unit": "µM"}, {"measurement": "IC50", "setting": "[3]", "result": "> 100", "unit": "µM"}, {"measurement": "EC50", "setting": "[4]", "result": 0.51, "unit": "µM"}]}, {"smiles": "Nc1ccn([C@H]2C[Se][C@@H](CO)O2)c(=O)n1", "values": [{"measurement": "IC50", "setting": "[1]", "result": "> 100", "unit": "µM"}, {"measurement": "EC50", "setting": "[5]", "result": 1.2, "unit": "µM"}, {"measurement": "IC50", "setting": "[2]", "result": "> 100", "unit": "µM"}, {"measurement": "IC50", "setting": "[3]", "result": "> 100", "unit": "µM"}, {"measurement": "EC50", "setting": "[4]", "result": 0.88, "unit": "µM"}]}, {"smiles": "Nc1ccn([C@@H]2CSC(CO)O2)c(=O)n1", "note": "(single isomer, unassigned) [LAMIVUDINE]", "values": [{"measurement": "IC50", "setting": "[1]", "result": "> 100", "unit": "µM"}, {"measurement": "EC50", "setting": "[5]", "result": 0.008, "unit": "µM"}, {"measurement": "IC50", "setting": "[2]", "result": "> 100", "unit": "µM"}, {"measurement": "IC50", "setting": "[3]", "result": "> 100", "unit": "µM"}, {"measurement": "EC50", "setting": "[4]", "result": 0.07, "unit": "µM"}]}]}
